Laboratory results as given in ChEMBL document CHEMBL1125540, “Antiviral and antitumor structure-activity relationship studies on tetracyclic eudistomines” (1992).
≈ marks a conversion by molar mass, not a printed value.

Columns and labels:
Format in all cases: functional
[1] = test system: HeLa; assay: Evaluation for antiviral activity against Coxsackie virus B4 in HeLa cell cultures (Concentration required to reduce virus-induced cytopathogenicity by 50%); details: Homo sapiens
In short: (§1)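 HeLa cultures were infected with respiratory syncytial, vesicular stomatitis, Coxsackie B4 or polio-1 virus. The antiviral end-point is 50% reduction of virus-induced cytopathogenicity. Cytotoxicity is the minimum concentration producing microscopically detectable alteration of normal cell morphology.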

[2] = test system: HeLa; assay: Evaluation for antiviral activity against vesicular stomatitis virus in HeLa cell cultures (Concentration required to reduce virus-induced cytopathogenicity by 50%); details: Homo sapiens; in short: as §1
[3] = test system: HeLa; assay: Evaluation in HeLa cell cultures for cytotoxicity that is to cause microscopically detectable alteration of normal cell morphology; details: Homo sapiens; in short: as §1
[4] = test system: MDCK; assay: Compound was evaluated in MDCK cell cultures for cytotoxicity that is to cause microscopically detectable alteration of normal cell morphology; details: Canis lupus familiaris
In short: (§2)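 Influenza A and B virus replication in MDCK cultures. Antiviral value is the concentration giving 50% reduction of virus-induced cytopathogenicity. Cytotoxicity is the concentration causing a microscopically detectable change in normal cell morphology.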

[5] = test system: MT4; assay: Inhibitory effect on the proliferation of human T-lymphocyte (MT-4); details: read-out: ID50 (the source's name)
In short: (§3)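 Proliferation assay in murine leukemia L1210, human T-lymphoblast Molt-4F and human T-lymphocyte MT-4 cells. ID50 is the dose inhibiting tumor cell proliferation by 50%, expressed in μg/mL.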

[6] = test system: MOLT-4F; assay: Inhibitory effect on the proliferation of human T-lymphoblast cells (Molt-4F); details: read-out: ID50 (the source's name); in short: as §3
[7] = Evaluation for antiviral activity against vesicular stomatitis virus in primary rabbit kidney cell cultures(PRK) (Concentration required to reduce virus-induced cytopathogenicity by 50%); details: Oryctolagus cuniculus
[8] = Evaluation in PRK cell cultures for cytotoxicity that is to cause microscopically detectable alteration of normal cell morphology; details: Oryctolagus cuniculus
[9] = Evaluation for antiviral activity against herpes simplex virus-1(F) in primary rabbit kidney cell cultures(PRK) (Concentration required to reduce virus-induced cytopathogenicity by 50%); details: Oryctolagus cuniculus
[10] = Evaluated for antiviral activity against herpes simplex virus-1(KOS) in primary rabbit kidney cell cultures(PRK) (Concentration required to reduce virus-induced cytopathogenicity by 50%); details: Oryctolagus cuniculus
[11] = Evaluation for antiviral activity against herpes simplex virus-1 (McIntyre) in primary rabbit kidney cell cultures(PRK) (Concentration required to reduce virus-induced cytopathogenicity by 50%); details: Oryctolagus cuniculus
[12] = Evaluation for antiviral activity against herpes simplex virus-1(TK-) (B2006) in primary rabbit kidney cell cultures(PRK) (Concentration required to reduce virus-induced cytopathogenicity by 50%); details: Oryctolagus cuniculus
[13] = Evaluation for antiviral activity against herpes simplex virus-2(196) in primary rabbit kidney cell cultures(PRK) (Concentration required to reduce virus-induced cytopathogenicity by 50%); details: Oryctolagus cuniculus
[14] = Evaluation for antiviral activity against herpes simplex virus-2(G) in primary rabbit kidney cell cultures(PRK) (Concentration required to reduce virus-induced cytopathogenicity by 50%); details: Oryctolagus cuniculus
[15] = Evaluation for antiviral activity against herpes simplex virus-2(Lyons) in primary rabbit kidney cell cultures(PRK) (Concentration required to reduce virus-induced cytopathogenicity by 50%); details: Oryctolagus cuniculus
[16] = test system: Vero; assay: Evaluation for antiviral activity against reo virus-1 in Vero cell cultures (Concentration required to reduce virus-induced cytopathogenicity by 50%); details: Chlorocebus sabaeus
In short: (§4)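 Vero cultures were infected with parainfluenza-3, reovirus-1, Sindbis, Coxsackie B4 or Semliki forest virus. Values are concentrations giving 50% reduction of virus-induced cytopathogenicity, or a microscopically detectable alteration of normal cell morphology for cytotoxicity. Each is the average of two separate experiments.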

[17] = test system: Vero; assay: Evaluation in Vero cell cultures for cytotoxicity that is to cause microscopically detectable alteration of normal cell morphology; details: Chlorocebus sabaeus; in short: as §4
[18] = test system: Vero; assay: Evaluation for antiviral activity against forest virus in Vero cell cultures (Concentration required to reduce virus-induced cytopathogenicity by 50%); details: Chlorocebus sabaeus; in short: as §4
[19] = test system: Vero; assay: Evaluation for antiviral activity against Sindbis virus in Vero cell cultures (Concentration required to reduce virus-induced cytopathogenicity by 50%); details: Chlorocebus sabaeus; in short: as §4
[20] = test system: Vero; assay: Evaluation for antiviral activity against parainfluenza-3 virus in Vero cell cultures (Concentration required to reduce virus-induced cytopathogenicity by 50%); details: Chlorocebus sabaeus; in short: as §4
[21] = test system: L1210; assay: Inhibitory effect on the proliferation of murine leukemia cells (L1210); details: Mus musculus, read-out: ID50 (the source's name); in short: as §3
[22] = test system: Influenza B virus; assay: Concentration required to reduce influenza virus B (singapore) induced cytopathogenicity by 50%; in short: as §2
[23] = test system: Vero; assay: Evaluation for antiviral activity against Coxsackie virus B4 in Vero cell cultures (Concentration required to reduce virus-induced cytopathogenicity by 50%); details: Chlorocebus sabaeus; in short: as §4
[24] = Evaluation for antiviral activity against vaccinia virus in primary rabbit kidney cell cultures(PRK) (Concentration required to reduce virus-induced cytopathogenicity by 50%); details: Oryctolagus cuniculus
[25] = test system: Influenza A virus; assay: Concentration required to reduce influenza virus A (ishikawa) induced cytopathogenicity by 50%; in short: as §2
[26] = test system: HeLa; assay: Evaluation for antiviral activity against polio virus-1 in HeLa cell cultures (Concentration required to reduce virus-induced cytopathogenicity by 50%); details: Homo sapiens; in short: as §1
[27] = test system: HeLa; assay: Compound was evaluated for antiviral activity against respiratory syncitial virus (long) in HeLa cell cultures (Concentration required to reduce virus-induced cytopathogenicity by 50%); details: Homo sapiens; in short: as §1

For `N[C@@H]1CSCON2CCc3c([nH]c4ccccc34)[C@@H]12`, the MIC [1] was > 10 µg/mL, the MIC [2] was > 10 µg/mL and the MCC [3] was > 10 µg/mL. The MCC [4] was 15 µg/mL, the IC50 [5] was 4.5 µg/mL (≈ 16.3 µM) and the IC50 [6] was 5.14 µg/mL (≈ 18.7 µM). The MIC [7] was > 10 µg/mL, the MCC [8] was 40 µg/mL and the MIC [9] was > 10 µg/mL. The MIC [10] was > 10 µg/mL, the MIC [11] was > 10 µg/mL and the MIC [12] was > 10 µg/mL. For the same compound, the MIC [13] was > 10 µg/mL, the MIC [14] was > 10 µg/mL and the MIC [15] was > 10 µg/mL. For the same compound, the MIC [16] was > 10 µg/mL, the MCC [17] was 40 µg/mL and the MIC [18] was > 10 µg/mL. The MIC [19] was > 10 µg/mL, the MIC [20] was > 10 µg/mL and the IC50 [21] was 17.4 µg/mL (≈ 63.2 µM). For the same compound, the MIC [22] was > 8 µg/mL, the MIC [23] was > 10 µg/mL and the MIC [24] was > 10 µg/mL. For the same compound, the MIC [25] was > 8 µg/mL, the MIC [26] was > 10 µg/mL and the MIC [27] was > 8 µg/mL.

For `N[C@@H]1CSCON2CCc3c([nH]c4ccccc34)[C@H]12`, the MIC [1] was 0.7 µg/mL (≈ 2.54 µM), the MIC [2] was 0.2 µg/mL (≈ 0.726 µM) and the MCC [3] was > 4 µg/mL. For the same compound, the MCC [4] was 8 µg/mL, the IC50 [5] was 0.075 µg/mL (≈ 0.272 µM) and the IC50 [6] was 0.12 µg/mL (≈ 0.436 µM). For the same compound, the MIC [7] was 0.2 µg/mL (≈ 0.726 µM), the MCC [8] was > 10 µg/mL and the MIC [9] was 0.07 µg/mL (≈ 0.254 µM). The MIC [10] was 0.7 µg/mL (≈ 2.54 µM), the MIC [11] was 0.2 µg/mL (≈ 0.726 µM) and the MIC [12] was 0.7 µg/mL (≈ 2.54 µM). The MIC [13] was 0.2 µg/mL (≈ 0.726 µM), the MIC [14] was 0.2 µg/mL (≈ 0.726 µM) and the MIC [15] was 0.07 µg/mL (≈ 0.254 µM). For the same compound, the MIC [16] was 0.4 µg/mL (≈ 1.45 µM), the MCC [17] was > 4 µg/mL and the MIC [18] was 0.2 µg/mL (≈ 0.726 µM). The MIC [19] was 0.2 µg/mL (≈ 0.726 µM), the MIC [20] was 0.2 µg/mL (≈ 0.726 µM) and the IC50 [21] was 0.11 µg/mL (≈ 0.399 µM). It also gave an MIC [22] of 0.8 µg/mL (≈ 2.91 µM), an MIC [23] of 0.4 µg/mL (≈ 1.45 µM) and an MIC [24] of 0.1 µg/mL (≈ 0.363 µM). The MIC [25] was 0.8 µg/mL (≈ 2.91 µM), the MIC [26] was 0.7 µg/mL (≈ 2.54 µM) and the MIC [27] was 0.8 µg/mL (≈ 2.91 µM).
